This is an account of results in ChEMBL document CHEMBL4020721 (Eur J Med Chem, 2017).

Bounds are passed on as bounds.

A short description of data set [1]: AUC (0 to 24 hrs) in Sprague-Dawley rat plasma at 6 mg/kg, po by UPLC-MS/MS analysis. The format is ADME, organism-based. Details: dose 6 mg/kg, time < 24 hr, route oral. The gist of the method: (§1)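 Male Sprague-Dawley rats (180-220 g) were fasted overnight with free access to water. Dosing was intravenous (n=2) or oral at 6 mg/kg (n=3). Heparinized blood was drawn from 0 to 1440 min. Plasma was frozen at -20°C, then precipitated with acetonitrile containing internal standard, centrifuged and analysed by UPLC-MS/MS.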

For data set [2], the target named is T1, CYP3A4 (Homo sapiens, UniProt P08684). Description: Time dependent irreversible inhibition of CYP3A4 in human liver microsomes at 10 uM preincubated with compound followed by NADPH addition by LC-MS/MS analysis. The conditions noted are these: liver microsomes. It counts as ADME. A digest of the protocol:
(§2)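 HLM (0.2 mg/ml) with 10 µM compound were preincubated 0, 5, 10 or 20 min at 37°C with 1 mM NADPH or PBS. Substrate cocktail (halved concentrations) plus NADPH was then added for 10 min. Metabolites were measured by LC-MS/MS. Kobs is the slope of relative activity versus preincubation time.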
For orientation: Liver microsomes are vesicles of endoplasmic reticulum, rich in cytochrome P450 enzymes.

A short description of data set [3]: Volume of distribution at steady state in Sprague-Dawley rat plasma at 1 mg/kg, iv by UPLC-MS/MS analysis. The conditions noted are these: read-out: Vdss. It counts as ADME, organism-based. The gist of the method: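 Male Sprague-Dawley rats (180-220 g), fasted overnight with water available, dosed iv (n=2). Blood on heparin collected from 0 to 1440 min. Plasma obtained by centrifugation and stored at -20°C. Proteins precipitated with acetonitrile containing internal standard, then UPLC-MS/MS. Vss taken from the iv data.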

Data set [4] deals with Mus musculus. Nature of the data set: Toxicity in BALB/c athymic nude mouse xenografted with human NCI-H1993 cells assessed as apparent toxicity parameters at 0.1 to 10 mg/kg, po administered once daily for 3 weeks. It counts as organism-based. The conditions noted are these: in vivo, 504 h.
Data set [5] concerns Mus musculus. Nature of the data set: Toxicity in BALB/c athymic nude mouse xenografted with human SNU5 cells assessed as apparent toxicity parameters at 0.3 to 3 mg/kg, po administered once daily for 2 weeks. It counts as organism-based. The conditions noted are these: in vivo, 336 h. The gist of the method:
(§3)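 Female/male BALB/c nude mice (5-6 weeks, SPF). NCI-H1993 cells (7×10^6 in 140 µL) or SNU-5 cells (6×10^6 in 200 µL) injected s.c. into the right flank. Dosing started at mean tumour volume 150-250 mm³ (NCI-H1993) or 100-200 mm³ (SNU-5). Randomized, n = 7 (NCI-H1993) or 6 (SNU-5) per group. Oral dosing once daily; vehicle controls. Body weight and signs of toxicity monitored during treatment.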
(In general: Xenograft models place foreign cells or tissue in a host animal.)

The target in data set [6] is Macrophage-stimulating protein receptor (Homo sapiens, UniProt Q04912). Nature of the data set: Inhibition of RON (unknown origin) using FAM-labeled peptide as substrate preincubated for 5 to 10 mins followed by substrate/ATP addition measured after 30 to 60 mins by mobility shift assay. The gist of the method: (§4)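 Caliper mobility-shift assay with FAM-labeled peptide substrate. Buffer: 50 mM HEPES pH 7.5, 0.0015% Brij-35, 10 mM MgCl2, 2 mM DTT, with kinase-specific enzyme levels. […] Incubation was 30-60 min at 28°C, stopped with EDTA buffer. Read-out was % conversion.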
Sequence of Macrophage-stimulating protein receptor (Q04912 25-304 limits assumed): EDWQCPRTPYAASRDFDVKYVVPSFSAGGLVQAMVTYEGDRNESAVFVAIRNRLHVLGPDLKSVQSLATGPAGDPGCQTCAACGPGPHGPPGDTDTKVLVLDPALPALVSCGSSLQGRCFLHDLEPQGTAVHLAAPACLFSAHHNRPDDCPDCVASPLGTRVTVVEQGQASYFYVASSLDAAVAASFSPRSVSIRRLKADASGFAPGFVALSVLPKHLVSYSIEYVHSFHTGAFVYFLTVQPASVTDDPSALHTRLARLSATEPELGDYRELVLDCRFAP
Sequence of Macrophage-stimulating protein receptor (Q04912 310-1400 limits assumed): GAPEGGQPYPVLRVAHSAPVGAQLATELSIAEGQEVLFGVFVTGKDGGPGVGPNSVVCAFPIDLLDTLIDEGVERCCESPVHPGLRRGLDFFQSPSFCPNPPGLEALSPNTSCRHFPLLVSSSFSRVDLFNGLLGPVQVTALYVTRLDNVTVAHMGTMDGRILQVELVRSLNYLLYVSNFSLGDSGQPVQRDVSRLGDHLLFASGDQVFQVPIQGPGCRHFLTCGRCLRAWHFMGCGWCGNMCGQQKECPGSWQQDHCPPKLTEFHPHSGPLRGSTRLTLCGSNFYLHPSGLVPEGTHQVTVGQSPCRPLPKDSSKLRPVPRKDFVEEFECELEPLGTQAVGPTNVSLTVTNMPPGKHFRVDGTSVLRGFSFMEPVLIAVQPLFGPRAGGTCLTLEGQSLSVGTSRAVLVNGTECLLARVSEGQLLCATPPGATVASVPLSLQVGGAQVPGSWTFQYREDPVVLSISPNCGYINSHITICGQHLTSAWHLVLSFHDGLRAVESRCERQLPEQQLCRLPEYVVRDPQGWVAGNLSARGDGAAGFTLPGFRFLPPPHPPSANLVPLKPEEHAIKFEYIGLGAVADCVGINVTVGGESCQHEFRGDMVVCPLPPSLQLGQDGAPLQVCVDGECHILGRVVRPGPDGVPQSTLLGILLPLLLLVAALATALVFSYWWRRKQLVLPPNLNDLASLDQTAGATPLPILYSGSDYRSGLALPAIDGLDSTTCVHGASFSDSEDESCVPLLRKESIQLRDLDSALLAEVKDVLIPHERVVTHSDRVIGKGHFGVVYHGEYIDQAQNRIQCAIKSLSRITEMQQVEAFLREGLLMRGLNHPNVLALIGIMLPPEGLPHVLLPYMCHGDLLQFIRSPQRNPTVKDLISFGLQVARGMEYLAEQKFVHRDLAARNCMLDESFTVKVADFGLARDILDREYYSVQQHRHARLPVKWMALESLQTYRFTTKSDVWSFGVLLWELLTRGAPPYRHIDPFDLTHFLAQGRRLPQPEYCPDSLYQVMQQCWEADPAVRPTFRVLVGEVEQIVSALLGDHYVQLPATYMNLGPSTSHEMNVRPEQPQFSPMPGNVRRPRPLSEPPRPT

Data set [7] addresses Tyrosine-protein kinase ABL1 (Homo sapiens, UniProt P00519). Nature of the data set: Inhibition of ABL (unknown origin) using FAM-labeled peptide as substrate preincubated for 5 to 10 mins followed by substrate/ATP addition measured after 30 to 60 mins by mobility shift assay. The gist of the method:
as §4

In data set [8] the target is Epidermal growth factor receptor (Homo sapiens, UniProt P00533, T790M). Description: Inhibition of EGFR T790M mutant (unknown origin) using FAM-labeled peptide as substrate preincubated for 5 to 10 mins followed by substrate/ATP addition measured after 30 to 60 mins by mobility shift assay. A digest of the protocol: as §4
Data set [9] concerns NCI-H1993. Description: Antitumor activity against human NCI-H1993 cells xenografted in BALB/c athymic nude mouse assessed as tumor growth inhibition at 0.1 mg/kg, po administered once daily for 3 weeks. The format is functional. The conditions noted are these: 504 h, read-out: TGI. A digest of the protocol: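 BALB/c nude mice, 5-6 weeks old, kept under SPF conditions, received 7×10^6 NCI-H1993 cells s.c. in the right flank. At 150-250 mm³ they were sorted and randomized, n=7 per group, with vehicle controls. Dosing was oral, once daily for 3 weeks. […] Mean±SEM, Student's t-test.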

Data set [10] in a line: Clearance in Sprague-Dawley rat plasma at 1 mg/kg, iv by UPLC-MS/MS analysis. The format is ADME, organism-based. A digest of the protocol:
as §1

In data set [11] the test system is Mus musculus. Nature of the data set: Toxicity in BALB/c athymic nude mouse xenografted with human NCI-H1993 cells assessed as body weight loss at 0.1 to 10 mg/kg, po administered once daily for 3 weeks. It counts as organism-based. The conditions noted are these: in vivo, 504 h. A digest of the protocol: as §3
Data set [12] is described as follows: Drug recovery in human liver microsomes at 1 uM measured after 30 mins by LC-MS/MS analysis. The format is ADME, microsome. The conditions noted are these: liver microsomes, read-out: Drug recovery. The gist of the method:
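Liver microsomes (0.5 mg/ml) were incubated with 1 µM compound at 37°C in 100 mM phosphate buffer pH 7.4 without NADPH for 30 min. Reactions were quenched with acetonitrile/tinidazole internal standard and analysed by LC-MS/MS. Recovery (%) was taken from the compound/internal standard peak area ratio.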

Data set [13] relates to NCI-H1993. Nature of the data set: Growth inhibition of human NCI-H1993 cells after 72 hrs by CCK-8 assay. The format is functional, cell-based. The conditions noted are these: nci-h1993. Background: Formazan colour is commonly taken as a measure of viable cells.
For data set [14], the target named is T2, CYP2C19 (Homo sapiens, UniProt P33261). Nature of the data set: Time dependent irreversible inhibition of CYP2C19 in human liver microsomes at 10 uM preincubated with compound followed by NADPH addition by LC-MS/MS analysis. It counts as ADME. The gist of the method:
as §2

For data set [15], the target named is T1, CYP3A4. Description: Reversible inhibition of CYP3A4 in human liver microsomes at 10 uM after 20 mins in presence of NADPH by LC-MS/MS analysis. The conditions noted are these: liver microsomes. It counts as ADME.
The target in data set [16] is ALK tyrosine kinase receptor (Homo sapiens, UniProt Q9UM73). Nature of the data set: Inhibition of ALK (unknown origin) using FAM-labeled peptide as substrate preincubated for 5 to 10 mins followed by substrate/ATP addition measured after 30 to 60 mins by mobility shift assay. A digest of the protocol:
as §4

The target of data set [17] is Proto-oncogene tyrosine-protein kinase receptor Ret (Homo sapiens, UniProt P07949). Description: Inhibition of RET (unknown origin) using FAM-labeled peptide as substrate preincubated for 5 to 10 mins followed by substrate/ATP addition measured after 30 to 60 mins by mobility shift assay. A digest of the protocol:
as §4

Data set [18] has as its target T2, CYP2C19. Description: Reversible inhibition of CYP2C19 in human liver microsomes at 10 uM after 20 mins in presence of NADPH by LC-MS/MS analysis. It counts as ADME. The conditions noted are these: liver microsomes.
In data set [19] the target is Vascular endothelial growth factor receptor 2 (Homo sapiens, UniProt P35968). Description: Inhibition of VEGFR2 (unknown origin) using FAM-labeled peptide as substrate preincubated for 5 to 10 mins followed by substrate/ATP addition measured after 30 to 60 mins by mobility shift assay. A digest of the protocol: as §4
Sequence of Vascular endothelial growth factor receptor 2 (P35968 whole entry): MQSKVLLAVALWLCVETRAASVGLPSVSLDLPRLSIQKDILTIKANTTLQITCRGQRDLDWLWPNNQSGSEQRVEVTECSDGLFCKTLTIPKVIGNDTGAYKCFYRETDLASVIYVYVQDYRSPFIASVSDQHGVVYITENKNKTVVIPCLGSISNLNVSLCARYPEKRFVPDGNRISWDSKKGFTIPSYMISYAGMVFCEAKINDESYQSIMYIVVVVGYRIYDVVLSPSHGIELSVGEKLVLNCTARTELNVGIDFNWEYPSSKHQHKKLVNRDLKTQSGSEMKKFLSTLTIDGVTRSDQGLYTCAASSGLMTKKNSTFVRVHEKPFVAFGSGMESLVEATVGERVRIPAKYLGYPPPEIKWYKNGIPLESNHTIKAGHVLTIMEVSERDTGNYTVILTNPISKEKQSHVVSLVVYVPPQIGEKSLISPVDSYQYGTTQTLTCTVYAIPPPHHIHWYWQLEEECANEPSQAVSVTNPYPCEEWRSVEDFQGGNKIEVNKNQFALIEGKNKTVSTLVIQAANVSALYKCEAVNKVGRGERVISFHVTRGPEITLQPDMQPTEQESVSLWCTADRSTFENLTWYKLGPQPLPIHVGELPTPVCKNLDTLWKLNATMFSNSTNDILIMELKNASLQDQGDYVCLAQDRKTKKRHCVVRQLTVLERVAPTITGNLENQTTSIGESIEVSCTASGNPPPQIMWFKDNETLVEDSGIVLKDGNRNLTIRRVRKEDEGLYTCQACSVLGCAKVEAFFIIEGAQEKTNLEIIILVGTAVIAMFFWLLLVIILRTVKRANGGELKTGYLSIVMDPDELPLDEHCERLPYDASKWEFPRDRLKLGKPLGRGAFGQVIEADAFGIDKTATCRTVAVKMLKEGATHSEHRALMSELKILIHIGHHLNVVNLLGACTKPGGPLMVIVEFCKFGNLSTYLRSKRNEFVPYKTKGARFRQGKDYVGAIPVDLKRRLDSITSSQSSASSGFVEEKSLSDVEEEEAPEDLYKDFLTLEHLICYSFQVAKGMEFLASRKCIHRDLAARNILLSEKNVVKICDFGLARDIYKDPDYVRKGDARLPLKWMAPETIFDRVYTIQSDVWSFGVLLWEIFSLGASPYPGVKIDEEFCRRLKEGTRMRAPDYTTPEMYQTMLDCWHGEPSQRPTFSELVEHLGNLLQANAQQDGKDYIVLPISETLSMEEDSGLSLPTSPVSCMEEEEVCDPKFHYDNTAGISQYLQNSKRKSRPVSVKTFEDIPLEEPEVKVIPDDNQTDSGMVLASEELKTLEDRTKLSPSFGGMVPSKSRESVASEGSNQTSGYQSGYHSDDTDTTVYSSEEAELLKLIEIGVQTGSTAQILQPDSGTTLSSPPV
In a further data set the test system is SNU-5. Nature of the data set: Antitumor activity against human SNU5 cells xenografted in BALB/c athymic nude mouse assessed as tumor regression at 3 mg/kg, po administered once daily for 2 weeks. The format is functional. A digest of the protocol: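 Nude BALB/c mice, 5-6 weeks old, under SPF conditions, were implanted s.c. in the right flank with 6×10^6 SNU-5 cells. Groups were sorted at 100-200 mm³, n=6, with vehicle controls. Oral dosing once daily for 2 weeks. Percent tumor regression = 100% × (treated day 0 − treated final)/treated day 0. Mean±SEM, Student's t-test.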

T1 sequence (P08684 whole entry): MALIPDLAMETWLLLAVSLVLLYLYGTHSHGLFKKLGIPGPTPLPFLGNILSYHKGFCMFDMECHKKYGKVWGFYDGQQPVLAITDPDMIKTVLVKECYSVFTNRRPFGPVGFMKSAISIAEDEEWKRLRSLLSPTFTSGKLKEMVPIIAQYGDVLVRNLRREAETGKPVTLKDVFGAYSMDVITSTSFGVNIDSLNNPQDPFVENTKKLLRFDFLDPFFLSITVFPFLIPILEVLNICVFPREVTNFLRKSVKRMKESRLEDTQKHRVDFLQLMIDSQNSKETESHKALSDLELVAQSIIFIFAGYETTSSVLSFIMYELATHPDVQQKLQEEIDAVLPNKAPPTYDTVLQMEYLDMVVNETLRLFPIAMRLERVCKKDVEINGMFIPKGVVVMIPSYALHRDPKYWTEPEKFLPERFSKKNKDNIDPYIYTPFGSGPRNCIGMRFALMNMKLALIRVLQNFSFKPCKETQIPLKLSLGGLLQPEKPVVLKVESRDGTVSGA
T2 sequence (P33261 whole entry): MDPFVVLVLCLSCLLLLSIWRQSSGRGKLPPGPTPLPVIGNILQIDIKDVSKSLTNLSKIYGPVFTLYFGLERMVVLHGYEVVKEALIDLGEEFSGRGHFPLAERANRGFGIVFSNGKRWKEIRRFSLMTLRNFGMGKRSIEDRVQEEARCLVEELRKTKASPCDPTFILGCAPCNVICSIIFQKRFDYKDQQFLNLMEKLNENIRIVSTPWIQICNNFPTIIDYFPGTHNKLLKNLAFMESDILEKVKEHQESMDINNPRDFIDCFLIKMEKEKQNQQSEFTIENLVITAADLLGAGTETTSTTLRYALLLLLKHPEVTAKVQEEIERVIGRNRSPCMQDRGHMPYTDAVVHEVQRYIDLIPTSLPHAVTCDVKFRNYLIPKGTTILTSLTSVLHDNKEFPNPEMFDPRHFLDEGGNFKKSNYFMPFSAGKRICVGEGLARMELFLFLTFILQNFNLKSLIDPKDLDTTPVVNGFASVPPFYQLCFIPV
Sequence of Proto-oncogene tyrosine-protein kinase receptor Ret (P07949 whole entry): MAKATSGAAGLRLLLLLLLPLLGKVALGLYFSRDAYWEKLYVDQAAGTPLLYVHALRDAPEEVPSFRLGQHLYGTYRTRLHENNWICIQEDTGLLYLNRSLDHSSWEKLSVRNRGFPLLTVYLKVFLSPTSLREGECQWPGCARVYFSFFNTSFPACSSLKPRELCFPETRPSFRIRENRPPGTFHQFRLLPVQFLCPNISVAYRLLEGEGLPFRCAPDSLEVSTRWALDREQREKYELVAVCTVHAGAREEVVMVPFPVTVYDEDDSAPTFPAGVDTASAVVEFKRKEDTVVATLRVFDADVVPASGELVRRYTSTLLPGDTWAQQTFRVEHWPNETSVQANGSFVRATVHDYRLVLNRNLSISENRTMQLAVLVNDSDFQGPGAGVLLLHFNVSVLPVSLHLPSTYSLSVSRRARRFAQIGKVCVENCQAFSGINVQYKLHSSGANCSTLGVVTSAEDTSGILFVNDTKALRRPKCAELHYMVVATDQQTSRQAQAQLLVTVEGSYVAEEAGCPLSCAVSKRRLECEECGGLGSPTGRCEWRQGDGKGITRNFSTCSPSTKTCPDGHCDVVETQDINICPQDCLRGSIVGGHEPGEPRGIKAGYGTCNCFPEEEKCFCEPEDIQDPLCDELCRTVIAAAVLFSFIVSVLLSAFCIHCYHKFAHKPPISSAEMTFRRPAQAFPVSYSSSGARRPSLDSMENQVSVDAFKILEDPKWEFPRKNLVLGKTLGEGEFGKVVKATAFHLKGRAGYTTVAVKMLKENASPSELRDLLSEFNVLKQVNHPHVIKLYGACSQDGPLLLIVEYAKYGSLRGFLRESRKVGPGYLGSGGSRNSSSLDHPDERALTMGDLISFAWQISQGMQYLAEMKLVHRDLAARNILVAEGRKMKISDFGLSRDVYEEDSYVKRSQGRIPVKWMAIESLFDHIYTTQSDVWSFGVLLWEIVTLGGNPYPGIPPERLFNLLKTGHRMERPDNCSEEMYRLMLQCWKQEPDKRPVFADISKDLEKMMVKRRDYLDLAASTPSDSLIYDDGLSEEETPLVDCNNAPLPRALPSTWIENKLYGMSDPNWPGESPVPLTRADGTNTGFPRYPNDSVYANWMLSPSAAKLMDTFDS

As to `CC(c1cc2cc(-c3cnn(C)c3)cnc2cc1F)n1nnc2ncc(-c3cnn(CCO)c3)nc21` (stereo in doubt; 14), the AUC(0-t) (usually the area under the concentration-time curve up to a stated or last time point) at 24 h in data set [1] stood at 1250 ng·h/mL. In addition, the inhibition at 10 µM at CYP3A4 [2] and on CYP2C19 [14] was less than 50% in each case. For the same compound, in [3], the Vd came out at 2.1 L/kg. Besides, the Activity entry in the data set with Mus musculus [4] was “Non-Toxic”; in the data set with Mus musculus [5], “Non-Toxic”; in the data set with Mus musculus [11], “Non-Toxic”; in the data set with SNU-5 it was 87.9%. For the same compound, the IC50 – broadly, the point on the concentration scale where inhibition reaches its midpoint – was 0.731 µM in data set [6]; greater than 30 µM in [7]; greater than 30 µM in [8]; 0.0011 µM in the data set with NCI-H1993 [13]; greater than 30 µM in data set [16]; greater than 30 µM in data set [17]. Also, the half-maximal inhibitory concentration (IC50) in data set [19] was 18.4 µM. The inhibition in vivo at 0.1 mg/kg in the data set on NCI-H1993 [9] is 55.5%. For the same compound, the clearance (commonly the volume of plasma or blood freed of the substance per unit of time) in data set [10] was 9.67 mL/min/kg. Also, the remaining at 0.5 h, 1 µM in data set [12] came out at 95%. Also, the inhibition at 20 min, 10 µM at CYP3A4 [15] and at CYP2C19 [18] was less than 50% in each case.
